Test results as given in ChEMBL document CHEMBL1157912, “Impact of nature and length of linker incorporated in agonists on toll-like receptor 9-mediated immune responses” (J Med Chem, 2010).

Legend:
[1] = biological target: T1, Toll-like receptor 9 (Homo sapiens) (UniProt Q9NR96); experiment: Induction of TLR9-mediated immune stimulation in human PBMC assessed as IP10 production at 10 ug/ml after 24 hrs by luminex multiplex assay (RVb = 0.00 ng/ml)
T1 sequence (whole entry): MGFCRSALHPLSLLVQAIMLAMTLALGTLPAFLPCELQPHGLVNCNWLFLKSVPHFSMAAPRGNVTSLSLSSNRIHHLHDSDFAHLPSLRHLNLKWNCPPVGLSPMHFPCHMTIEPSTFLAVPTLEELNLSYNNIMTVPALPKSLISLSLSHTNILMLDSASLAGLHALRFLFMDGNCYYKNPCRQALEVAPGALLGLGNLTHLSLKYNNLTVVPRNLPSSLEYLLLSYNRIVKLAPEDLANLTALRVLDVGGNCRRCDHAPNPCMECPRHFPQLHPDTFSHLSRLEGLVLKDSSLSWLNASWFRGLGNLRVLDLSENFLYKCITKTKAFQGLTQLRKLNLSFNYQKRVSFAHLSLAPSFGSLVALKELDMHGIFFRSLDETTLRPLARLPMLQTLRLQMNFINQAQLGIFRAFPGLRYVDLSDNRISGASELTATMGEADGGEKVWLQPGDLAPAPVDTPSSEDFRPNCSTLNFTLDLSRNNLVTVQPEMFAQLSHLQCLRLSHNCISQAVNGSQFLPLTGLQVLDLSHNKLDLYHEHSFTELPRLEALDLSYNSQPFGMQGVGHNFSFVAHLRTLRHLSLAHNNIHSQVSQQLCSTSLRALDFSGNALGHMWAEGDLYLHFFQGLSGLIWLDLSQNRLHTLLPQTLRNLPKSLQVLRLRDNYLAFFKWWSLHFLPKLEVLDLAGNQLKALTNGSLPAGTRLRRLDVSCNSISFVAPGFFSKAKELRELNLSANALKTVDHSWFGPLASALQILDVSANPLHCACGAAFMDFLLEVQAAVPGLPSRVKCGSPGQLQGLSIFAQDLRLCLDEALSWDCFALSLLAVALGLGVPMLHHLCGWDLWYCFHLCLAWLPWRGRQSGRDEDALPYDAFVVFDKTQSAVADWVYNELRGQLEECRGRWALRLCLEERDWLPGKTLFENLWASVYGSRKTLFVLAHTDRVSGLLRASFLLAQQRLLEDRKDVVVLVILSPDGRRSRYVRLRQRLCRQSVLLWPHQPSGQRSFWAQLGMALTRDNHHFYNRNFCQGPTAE

[2] = biological target: T1, Toll-like receptor 9 (Homo sapiens); experiment: Induction of TLR9-mediated immune stimulation in human PBMC assessed as MIP1alpha production at 10 ug/ml after 24 hrs by luminex multiplex assay (RVb = 0.01 ng/ml)
[3] = biological target: T1, Toll-like receptor 9 (Homo sapiens); experiment: Induction of TLR9-mediated immune stimulation in human PBMC assessed as MIP1beta production at 10 ug/ml after 24 hrs by luminex multiplex assay (RVb = 0.03 +/- 0.02 ng/ml)
[4] = biological target: T2, Toll-like receptor 9 (Mus musculus) (UniProt Q9EQU3); experiment: Induction of TLR9-mediated IL12 production in C57BL/6 mouse spleen cells after 24 hrs by ELISA; format: cell-based
T2 sequence (whole entry): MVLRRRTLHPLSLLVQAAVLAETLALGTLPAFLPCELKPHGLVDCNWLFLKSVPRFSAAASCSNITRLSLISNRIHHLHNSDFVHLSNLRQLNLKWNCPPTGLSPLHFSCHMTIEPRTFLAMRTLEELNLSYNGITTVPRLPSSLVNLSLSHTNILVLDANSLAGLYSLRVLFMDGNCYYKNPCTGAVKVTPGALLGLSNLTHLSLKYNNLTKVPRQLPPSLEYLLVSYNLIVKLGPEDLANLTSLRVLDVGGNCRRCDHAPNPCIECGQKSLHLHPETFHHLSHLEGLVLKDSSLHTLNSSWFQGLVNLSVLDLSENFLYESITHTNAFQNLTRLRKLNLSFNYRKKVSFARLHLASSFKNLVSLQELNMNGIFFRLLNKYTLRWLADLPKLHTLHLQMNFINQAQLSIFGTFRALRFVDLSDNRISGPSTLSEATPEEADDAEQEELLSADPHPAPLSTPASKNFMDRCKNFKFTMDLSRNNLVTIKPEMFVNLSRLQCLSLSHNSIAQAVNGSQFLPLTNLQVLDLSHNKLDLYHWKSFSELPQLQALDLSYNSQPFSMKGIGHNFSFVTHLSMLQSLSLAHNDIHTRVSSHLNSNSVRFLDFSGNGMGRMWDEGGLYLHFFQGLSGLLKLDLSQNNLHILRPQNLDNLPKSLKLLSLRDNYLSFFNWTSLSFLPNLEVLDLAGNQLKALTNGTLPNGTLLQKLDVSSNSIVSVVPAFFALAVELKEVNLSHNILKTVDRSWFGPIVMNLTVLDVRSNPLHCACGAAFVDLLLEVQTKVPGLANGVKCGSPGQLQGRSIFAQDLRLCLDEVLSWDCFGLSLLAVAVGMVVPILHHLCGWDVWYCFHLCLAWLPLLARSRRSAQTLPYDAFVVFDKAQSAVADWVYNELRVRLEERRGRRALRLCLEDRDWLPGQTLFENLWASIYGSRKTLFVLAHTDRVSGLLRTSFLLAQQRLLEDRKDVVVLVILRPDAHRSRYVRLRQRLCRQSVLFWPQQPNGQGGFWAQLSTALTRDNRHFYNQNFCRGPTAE
Outline: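 C57BL/6 mouse spleen cells were cultured with agonists at 0.1, 0.3, 1, 3 and 10 μg/mL for 24 h. Secreted IL-12 and IL-6 in the supernatants were measured by ELISA. Values are averages of triplicate wells from one representative of at least two independent experiments.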

[5] = biological target: T1, Toll-like receptor 9 (Homo sapiens); experiment: Induction of TLR9-mediated immune stimulation in human PBMC assessed as MCP1 production at 2 ug/ml after 24 hrs by luminex multiplex assay (RVb = 0.08 +/- 0.02 ng/ml)
[6] = biological target: T1, Toll-like receptor 9 (Homo sapiens); experiment: Induction of TLR9-mediated immune stimulation in human PBMC assessed as MCP1 production at 10 ug/ml after 24 hrs by luminex multiplex assay (RVb = 0.08 +/- 0.02 ng/ml)
[7] = biological target: T1, Toll-like receptor 9 (Homo sapiens); experiment: Induction of TLR9-mediated immune stimulation in human PBMC assessed as IL6 production at 10 ug/ml after 24 hrs by luminex multiplex assay (RVb = 0.01 ng/ml)
[8] = biological target: T1, Toll-like receptor 9 (Homo sapiens); experiment: Induction of TLR9-mediated immune stimulation in human PBMC assessed as IL6 production at 2 ug/ml after 24 hrs by luminex multiplex assay (RVb = 0.01 ng/ml)

Activity [1]: 0.02 ng/mL
Activity [2]: 0.07 ng/mL
Activity [3]: 0.15 ng/mL
Activity [4]: Dose-dependent effect
Activity [5]: 0.2 ng/mL
Activity [6]: 0.37 ng/mL
Activity [7]: 0.03 ng/mL
Activity [8]: 0.02 ng/mL
Compound: Cc1cn([C@H]2C[C@H](OCC(O)COP(=O)(S)O[C@H]3C[C@H](n4cc(C)c(=O)[nH]c4=O)O[C@@H]3COP(=O)(S)O[C@H]3[C@@H](O)[C@H](n4ccc(N)nc4=O)O[C@@H]3COP(=O)(S)O[C@H]3[C@@H](O)[C@H](n4cnc5c(N)ncnc54)O[C@@H]3COP(=O)(S)O[C@H]3[C@@H](O)[C@H](n4cnc5c(N)ncnc54)O[C@@H]3COP(=O)(S)O[C@H]3[C@@H](O)[C@H](n4ccc(N)nc4=O)O[C@@H]3COP(=O)(S)O[C@H]3[C@@H](O)[C@H](n4ccc(N)nc4=O)O[C@@H]3COP(=O)(S)O[C@H]3[C@@H](O)[C@H](n4cnc5c(N)ncnc54)O[C@@H]3COP(=O)(S)O[C@H]3[C@@H](O)[C@H](n4ccc(N)nc4=O)O[C@@H]3COP(=O)(S)O[C@H]3[C@@H](O)[C@H](n4cnc5c(N)ncnc54)O[C@@H]3COP(=O)(S)O[C@H]3[C@@H](O)[C@H](n4ccc(N)nc4=O)O[C@@H]3COP(=O)(S)O[C@H]3[C@@H](O)[C@H](n4cnc5c(N)ncnc54)O[C@@H]3CO)[C@@H](COP(=O)(S)O[C@H]3[C@@H](O)[C@H](n4ccc(N)nc4=O)O[C@@H]3COP(=O)(S)O[C@H]3[C@@H](O)[C@H](n4cnc5c(N)ncnc54)O[C@@H]3COP(=O)(S)O[C@H]3[C@@H](O)[C@H](n4cnc5c(N)ncnc54)O[C@@H]3COP(=O)(S)O[C@H]3[C@@H](O)[C@H](n4ccc(N)nc4=O)O[C@@H]3COP(=O)(S)O[C@H]3[C@@H](O)[C@H](n4ccc(N)nc4=O)O[C@@H]3COP(=O)(S)O[C@H]3[C@@H](O)[C@H](n4cnc5c(N)ncnc54)O[C@@H]3COP(=O)(S)O[C@H]3[C@@H](O)[C@H](n4ccc(N)nc4=O)O[C@@H]3COP(=O)(S)O[C@H]3[C@@H](O)[C@H](n4cnc5c(N)ncnc54)O[C@@H]3COP(=O)(S)O[C@H]3[C@@H](O)[C@H](n4ccc(N)nc4=O)O[C@@H]3COP(=O)(S)O[C@H]3[C@@H](O)[C@H](n4cnc5c(N)ncnc54)O[C@@H]3CO)O2)c(=O)[nH]c1=O (stereo partly drawn)
